Pemphigus Ab inh: human desmoglein-3 autoantibody binding inhibition; P32926; DSG3-coupled beads, scFv-anti-DSG3-GFP binding, flow cytometry; active compounds read low; binding (percent of control), % at 10 µM; 310,000 compounds, 0.48% hits; AID 588358;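 active = binding more than 3 SD below its plate's average and above zero; inconclusive = below that plate limit but binding exactly zero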;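 also: hits lower antibody fragment binding to DSG3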
Target sequence (P32926 whole entry, looked up, the tested form may be a part): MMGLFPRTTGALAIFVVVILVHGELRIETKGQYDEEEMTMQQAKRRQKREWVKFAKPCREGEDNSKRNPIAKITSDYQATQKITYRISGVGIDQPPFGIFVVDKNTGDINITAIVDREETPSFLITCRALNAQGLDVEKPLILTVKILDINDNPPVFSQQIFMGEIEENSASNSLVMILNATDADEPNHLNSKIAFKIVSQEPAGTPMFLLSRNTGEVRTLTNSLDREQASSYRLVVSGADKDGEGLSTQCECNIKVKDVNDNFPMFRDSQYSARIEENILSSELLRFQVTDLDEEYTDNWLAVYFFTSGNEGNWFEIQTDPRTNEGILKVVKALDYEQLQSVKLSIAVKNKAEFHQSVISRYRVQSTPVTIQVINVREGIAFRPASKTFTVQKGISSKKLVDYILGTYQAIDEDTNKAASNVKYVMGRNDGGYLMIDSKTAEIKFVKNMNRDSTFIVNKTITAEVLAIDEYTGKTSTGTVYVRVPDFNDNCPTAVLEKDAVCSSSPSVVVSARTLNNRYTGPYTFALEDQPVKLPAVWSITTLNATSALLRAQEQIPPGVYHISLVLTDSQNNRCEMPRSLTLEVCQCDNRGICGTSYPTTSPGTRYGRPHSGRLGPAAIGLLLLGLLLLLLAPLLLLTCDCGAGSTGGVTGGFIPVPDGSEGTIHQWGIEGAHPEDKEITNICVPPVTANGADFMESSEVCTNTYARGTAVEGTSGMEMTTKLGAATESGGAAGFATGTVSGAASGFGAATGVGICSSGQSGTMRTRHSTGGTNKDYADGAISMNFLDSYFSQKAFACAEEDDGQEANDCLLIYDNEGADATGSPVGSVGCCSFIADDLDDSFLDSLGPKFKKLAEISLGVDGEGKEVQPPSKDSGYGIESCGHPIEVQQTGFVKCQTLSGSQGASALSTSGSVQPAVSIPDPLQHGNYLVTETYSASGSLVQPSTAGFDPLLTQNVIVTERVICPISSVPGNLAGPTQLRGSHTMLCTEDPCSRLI
GSH fluor: GSH bead compound fluorescence profile; GSH beads flow cytometry, compound fluorescence 488/530 nm; active compounds read high; fluorescence (KMESF) at 10 µM; 190,000 compounds, 0.25% hits; in the data active = fluorescence above about 89;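 also: glutathione beads carrying GST-tagged Bcl family fusion proteins plus one bare bead set; values are compound well signal with DMSO vehicle wells as background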
Arr AP2 block: human beta-arrestin and AP2 interaction inhibition; FITC-arrestin peptide / GST-AP2 beads, flow cytometry; AP2 beta2 appendage carries R879A mutation; inhibition, % at 10 µM; 340,000 compounds, 0.31% hits; AID 504490;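 active = inhibition above a set limit, near 3 SD of compounds lacking own fluorescence, cut at about 54% in these data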;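 also: plate controls were DMSO wells for no effect and 5 µM unlabelled arrestin peptide for full effect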
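Measured by: flow cytometry, FL1 (488/535 nm); Material: AP2 appendage R879A on GSH beads; Evaluation: percent response; Timing: pre-incubation 12 min, peptide binding 1 h, room temperature; Also added: 50 nM FITC-arrestin peptide; Medium: PBS with 0.05% Tween 20 and 0.1% BSA.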
Avidin fluor: avidin bead compound fluorescence profile; Avidin beads, compound fluorescence 488/530 nm, flow cytometry; active compounds read high; 220,000 compounds, 0.38% hits; fluorescence (KMESF) at 10 µM; in the data active = fluorescence above about 47
Arr AP2 CP1: human beta-arrestin and AP2 interaction inhibition, cherry pick | AID 504908 | 1,300 compounds, 2% hits | GST-AP2 beads, FITC arrestin peptide binding, flow cytometry; GST-fused beta2-adaptin appendage, R879A mutant | shares compounds with Arr AP2 block | inhibition, % at 10 µM;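 active = inhibition above a set limit, roughly 3 SD of non-fluorescent compound noise, cut at about 38% in these data; inactive = inhibition at or below that limit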;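 also: loss of bead fluorescence from 50 nM FITC arrestin peptide bound to appendage; 0% = negative control wells and 100% = excess unlabelled arrestin peptide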
GST GSH counter: disrupts GST binding to glutathione beads, arrestin-AP2 artifact. GST-fluorescein binding to GSH beads, fluorescence, counter-screen. AID 588338. shares compounds with Arr AP2 block. inhibition, % at 10 µM. 1,300 compounds, 2% hits;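 active = inhibition above 50%, about 3 SD of the inhibition seen with non-fluorescent compounds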;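 also: fluorescein maleimide labelled GST captured on 4 micron glutathione beads; higher means more loss of bead fluorescence from quenching or blocked binding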
Numbers without * were called inactive; ? = inconclusive; . = no result shown. Compounds with a hit are over-represented: about 1.1% of the library has one in this group of screens.

SMILES	Pemphigus Ab inh	GSH fluor	Arr AP2 block	Avidin fluor	Arr AP2 CP1	GST GSH counter
O=C(CSc1nc2c([nH]c3ccccc32)c(=O)n1-c1ccc(F)cc1)NCc1ccco1	77	19	101*	5	-1	39
O=C(N/N=C/c1ccco1)c1cc(-c2ccc3ccccc3c2)n[nH]1	109	15	56*	14	5	-11
COc1ccc(OC)c(NC(=O)c2cc3c(Cl)nc4ccccc4c3s2)c1	95	8	104*	13	-7	-11
COc1cc(OC)cc(C(=O)/C=C2\Sc3ccccc3N2C)c1	96	18	22	6	.	.
COC(=O)c1c(NC(=O)CSc2nc3ccccc3c(=O)n2Cc2ccco2)sc(C)c1C	96	19	10	14	.	.
Cc1c(O)nc(SCC(=O)Nc2ccc3c4c(cccc24)CC3)n(-c2ccccc2)c1=O	114	7	17	12	.	.
COC(=O)c1ccccc1NC(=O)CN1CCN(c2ccccn2)CC1	101	11	-6	11	.	.
O=[N+]([O-])c1ccc(CN2CCN(c3ccc4ccccc4n3)CC2)cc1	97	14	54*	12	-2	2
COc1ccccc1OCCC(=O)Nc1ccc2c(c1)OCO2	?	.	57*	.	1	-1
C[C@H](CO)N1C[C@H](C)[C@@H](CN(C)Cc2ccncc2)Oc2c(NC(=O)CCC(F)(F)F)cccc2C1=O	98	.	1	.	.	.
CCCn1c(=O)c(C(=O)NCCc2ccc(OC)cc2)c(O)c2ccccc21	120	.	55*	.	0	-10
COc1ccc(C(=O)COC(=O)c2ccccn2)cc1OC	116	.	56*	.	-2	3
Cc1cc(C)n(CC(=O)O)c(=O)c1[N+](=O)[O-]	110	9	66*	8	-11	-2
C[C@@H](C(=O)Nc1ccc2c(c1)OCCO2)n1c(=O)[nH]c2ccccc2c1=O	99	.	-9	.	6	-1
CC(=O)OCC(=O)Nc1ccc([N+](=O)[O-])cc1Cl	81	21	21	8	.	.
CC(=O)c1ccc(N2CCN(C(=S)Nc3cccc(Cl)c3)CC2)cc1	60*	5	-14	17	.	.
O=c1c(Cl)c(NCC2CCCO2)cnn1C12CC3CC(CC(C3)C1)C2 (stereo not given)	94	19	6	11	.	.
O=C(CCc1ccccc1Cl)Nc1ccc(S(=O)(=O)N2CCOCC2)cc1	102	.	59*	.	-4	-2
CC1(c2ccccc2)NC(=O)N(CC(=O)Nc2ccccc2C(=O)N2CCCCC2)C1=O (stereo not given)	106	.	-8	.	.	.
COc1ccc(OC)c(S(=O)(=O)N2CCC(C(=O)N3CCCCCC3)CC2)c1	100	.	13	.	.	.
COc1ccc(Cn2c(=O)[nH]c3cc(C(=O)NCCc4ccc(S(N)(=O)=O)cc4)ccc3c2=O)cc1	95	12	110*	25	-1	-15
CC(=O)N1CCN(C(=O)CSc2ncnc3sc(C)c(C)c23)CC1	.	.	-5	.	.	.
COc1ccc(S(=O)(=O)N2CCCCCC2)cc1NC(=O)CCNC(=O)c1ccc(Cl)cc1	98	.	.	.	.	.
Cn1nnnc1NCc1ccc(Cl)cc1	94	19	57*	8	-1	-10
O=C(CN1CCCN(S(=O)(=O)c2ccc(Br)s2)CC1)Nc1ccc(Cl)cc1	101	30	-2	6	.	.
SMILES	Pemphigus Ab inh	GSH fluor	Arr AP2 block	Avidin fluor	Arr AP2 CP1	GST GSH counter
COc1ccc(/C=N\N=C2/SC(CC(=O)O)C(=O)N2c2ccc(O)cc2)cc1 (stereo not given)	120	29	56*	14	-4	-11
COC(=O)c1ccc(COC(=O)C2CCN(S(=O)(=O)c3ccc(C)c(C)c3)CC2)o1	101	.	3	.	.	.
FC(F)(F)c1cccc(Cc2noc(CN3CCCC(CN4CCCC4)C3)n2)c1 (stereo not given)	109	16	9	12	.	.
CCCCCC(=O)N1C[C@@H](O)[C@H](n2cc(COC(=O)c3ccccc3)nn2)C[C@@H]1c1ccc(Cl)cc1	110	.	.	.	.	.
CCOC(=O)N1CCN(C(=O)/C(=C/c2cccs2)NC(=O)c2ccc(OC)c(OC)c2)CC1	108	.	60*	.	-2	-14
Cn1c(=O)c2c(ncn2CC(=O)N2CCN(S(=O)(=O)c3ccccc3)CC2)n(C)c1=O	95	.	57*	.	-2	-4
COc1cccc(N=Cc2ccc(O)cc2O)c1	85*	35	3	7	.	.
COc1ccc(S(N)(=O)=O)cc1C(=O)OCC(=O)Nc1ncc(Cl)c(C)c1Cl	114	.	2	.	.	.
Cc1cnc(C(=O)Nc2ccc(OC(F)(F)F)cc2)cn1	118	.	55*	.	5	-16
COc1ccc(S(=O)(=O)N(C)Cc2ccc3c(c2)OCCO3)cc1	104	.	-11	.	.	.
O=[N+]([O-])c1ccc(NC(=S)N2CCN(S(=O)(=O)c3ccccc3)CC2)cc1	108	.	71*	.	-14	-9
Cc1ccc(S(=O)(=O)N2CCOCC2)cc1C(=O)N1CCN(c2ncccn2)CC1	110	.	1	.	.	.
O=c1[nH]nnc2c1cnn2-c1ccccc1	91	.	3	.	.	.
COC(=O)CCC(=O)NNC(=O)c1cccc(Br)c1	103	9	11	14	.	.
Cn1c(CCNC(=O)c2cc(COc3ccc(F)c(F)c3)on2)nc2ccccc21	114	.	12	.	.	.
Cc1onc(-c2ccccc2Cl)c1C(=O)NCC1CCCO1 (stereo not given)	102	24	21	21	.	.
Cc1nc2ccc(NC(=O)c3ccc4ccccc4n3)cc2s1	.	11	65*	11	-7	-2
O=C1c2ccc(-c3ccc(Cl)c(C(F)(F)F)c3)cc2S(=O)(=O)c2cccc(C(=O)N3CCN(c4ccc(Cl)cn4)CC3)c21	98	.	0	.	.	.
Cc1ccc(N2C(=O)NC(NC(=O)C(C)(C)C)(C(F)(F)F)C2=O)cc1C (stereo not given)	100	9	56*	6	-2	2
O=C(O)c1sccc1S(=O)(=O)N1CCCCC1	105	.	.	.	.	.
CNC(=S)N1CCN(c2c(F)cc3c(=O)c(C(=O)O)cn(C4CC4)c3c2OC)CC1C (stereo not given)	97	16	68*	40	-3	-10
Cc1ccc(S(=O)(=O)/N=C(/Nc2ccc(F)cc2F)c2ccccc2)cc1	.	.	5	.	.	.
CCOc1ccc(NC(=O)COC(=O)CNC(=O)c2ccc(-c3ccccc3)cc2)cc1	.	.	0	.	.	.
CCNCC(=O)N1c2ccccc2CCc2ccc(NC(=O)OC(C)C)cc21	115	.	-6	.	.	.
O=C(NC1CCC(O)CC1)c1cc(Cl)c2c(c1)OCCO2 (stereo not given)	95	.	-5	.	.	.
CC(C)Cn1nc(NS(=O)(=O)c2cccc3nonc23)c2cc3ccccc3nc21	104	.	2	.	.	.
